Measurements as given in ChEMBL document CHEMBL1147981, “Small molecule activators of SIRT1 as therapeutics for the treatment of type 2 diabetes” (Nature, 2007).
Calls of active or inactive are those of the source. The calls are words filed in the database; no cut-off is given here.

Tests used:
Mus musculus [1] = assay: Reduction of glucose levels in DIO C57BL/6 mouse model at 5 mg/kg, po during insulin tolerance test; type: functional, organism-based; parameters: dose 5 mg/kg
Summary of the method: (§1)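 Male C57BL/6 mice, started at nine weeks, fed 60%-fat diet until mean weight ~40 g; 6-10 per group; once-daily oral gavage in 2% HPMC + 0.2% DOSS. Fed glucose at 2, 4, 6, 8, 10 weeks; IPGTT after 5 weeks; ITT after 10 weeks. One-way ANOVA with Dunnett's test vs control, p<0.05.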

Mus musculus [2] = assay: Reduction of fasting blood glucose in DIO C57BL/6 mouse model at 5 mg/kg, po assessed as glucose level by glucose tolerance test; type: functional; summary of the method: as §1

Q: How did the Activity (Mus musculus [1]) turn out when `CN(CCOc1ccc(CC2SC(=O)NC2=O)cc1)c1ccccn1` (configuration not stated) [ROSIGLITAZONE] was run?
A: Its Activity is “Active”.

Q: And the Activity (Mus musculus [2])?
A: Its Activity is 496 mg/h/dL.
